Assay outcomes from PubChem.
This is a sample that favours compounds with a hit; in the whole collection about 2.3% have one here.
TRPC4 agonist: activators of mouse TRPC4 channel, primary screen, Fluo4 calcium, HEK293 TRPC4beta/mu-opioid cells; Short transient receptor potential channel 4 (Mus musculus), Q9QUQ5; Fluo4 calcium fluorescence; stronger effect = higher value; B-score at 10 µM; 310,000 compounds, 0.49% hits;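 active = B-score above 5 SD of library B-scores, and initial fluorescence ratio not above library mean plus 5 SD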;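 note: positive B-score marks a calcium rise read as TRPC4 activation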
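Material: TRPC4beta and mu-opioid receptor HEK293 stable cells | Incubation: 45 min room-temperature Fluo4 loading, 110 s read | Detection: Kinetic Fluo4 calcium fluorescence | Measure: Integrated baseline-normalised fluorescence ratio, converted to per-well B score | Benchmarks: Low control buffer alone, high control maximal DAMGO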
TRPC6 act: mouse TRPC6 channel activators, primary screen, cell-based, HEK293, membrane potential dye; Short transient receptor potential channel 6 (Mus musculus), Q61143; HEK293-TRPC6 membrane potential dye fluorescence; stronger effect = higher value; B-score at 10 µM; 310,000 compounds, 0.13% hits; AID 2550, 2010;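 active = B-score of the integrated fluorescence ratio above library mean plus 3 SD, and starting fluorescence ratio within library mean plus 5 SD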;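 note: higher score means more depolarization so channel activation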
TRPC6 inh: mouse TRPC6 channel inhibitors, primary screen, cell-based, HEK293, membrane potential dye | B-score at 10 µM | 310,000 compounds, 1.1% hits | ACh-evoked depolarization; stronger effect = lower value | AID 2553, 2010 | Short transient receptor potential channel 6 (Mus musculus), Q61143;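 active = B-score under library mean minus 3 SD, initial fluorescence not abnormally high, positive integrated signal ratio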;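 note: B-score derived from integrated fluorescence ratio over the kinetic read; more negative B-score means stronger inhibition of depolarization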
TRPC4 potent: positive allosteric modulators of TRPC4, primary screen, cell-based, mouse TRPC4beta, HEK293 mu-opioid, Fluo-4 calcium; Short transient receptor potential channel 4 (Mus musculus), Q9QUQ5; 310,000 compounds, 0.42% hits; AID 2227, 2009; B-score at 10 µM; DAMGO EC20, Fluo-4 Ca2+ flux; stronger effect = higher value;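 active = B-score of calcium response area above 5 SD of library B-scores, with initial fluorescence ratio within 5 SD of library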;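 note: B-score of integrated fluorescence ratio over time as area under calcium response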
TRPC4 inh: inhibitors of mouse TRPC4 channel, primary screen, Fluo4 calcium, HEK293 TRPC4beta/mu-opioid cells. Short transient receptor potential channel 4 (Mus musculus), Q9QUQ5. DAMGO-evoked Fluo4 calcium flux; stronger effect = lower value. B-score at 10 µM. 300,000 compounds, 0.39% hits;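 active = B-score over 3 SD under the library average, no early fluorescence shift, positive overall ratio signal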
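Assay system: Stable TRPC4beta/mu-opioid receptor HEK293 cells | Reagent: DAMGO in two steps, submaximal then maximal | Compound dosing: Single concentration per test compound | Signal: Fluo4 Ca2+ flux fluorescence | Evaluation: Per-well B score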
TRPC4 sel inh 2: mouse TRPC4 off-target activity of TRPC6 inhibitors, second screen; HEK293 TRPC4/MOR, membrane potential dye fluorescence; channel activated by saturating DAMGO dose; 920 compounds, 42% hits; shares compounds with TRPC6 inh; inhibition, % at 10 µM; AID 2776;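 active = compounds whose fluorescence signal differed from control wells by over 3 SD, either direction, in both duplicate plates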
TRPC4 spec: mouse TRPC4 modulation by TRPC6 hits, confirmation, selectivity assay for TRPC6 inhibitor project, cell-based, HEK293 TRPC4/mu-opioid, membrane potential dye; activity change, negative = inhibition, % at 10 µM; membrane potential fluorescence; 920 compounds, 61% hits; AID 2777, 2010; shares compounds with TRPC6 inh;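 active = rise or fall in signal beyond 3 SD of buffer-only wells in both replicate plates, either sign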;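 note: integrated kinetic ratio of fluorescence range over baseline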
HEK293 MPD ctr 2-1: nonspecific membrane potential effects, parental HEK293, confirmation, counter-screen for TRPC6 inhibitor project, cell-based, second counter screen; shares compounds with TRPC6 inh; parental HEK293 membrane potential dye fluorescence; maximal acetylcholine challenge after compound addition; signal change vs control, % at 10 µM; 920 compounds, 31% hits; AID 2779, 2010;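 active = membrane potential signal moving either way by over 3 SD of the maximum-effect control, in both duplicate plates, meaning non-specific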
HEK293 MPD ctr-1: membrane potential modulation in parental HEK293, confirmation, counter-screen for TRPC6 inhibitor project, cell-based; membrane potential signal change, % at 10 µM; 920 compounds, 60% hits; parental HEK293 membrane potential dye fluorescence; shares compounds with TRPC6 inh; AID 2780, 2010;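 active = membrane potential signal shifting up or down by more than 3 SD of buffer-only wells, on both duplicate plates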
HEK293 MPD ctr-2: parental HEK293 membrane potential modulation, confirmation, counter-screen for TRPC6 modulator project, cell-based. membrane potential dye fluorescence. AID 488924, 2010. membrane potential signal change, % at 10 µM. 2,400 compounds, 51% hits. shares compounds with TRPC6 inh;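 active = membrane potential signal moves up or down beyond 5 SD from buffer-only wells, on both duplicate plates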
HEK293 MPD ctr 2-2: second counter-screen for TRPC6 modulators: effect in parental HEK293 cells | shares compounds with TRPC6 inh | membrane potential dye fluorescence; after compound, maximal acetylcholine stimulation | inhibition, % at 10 µM | 2,400 compounds, 14% hits | AID 488926;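 active = membrane potential signal drops by more than 5 SD from the mean control signal, in both duplicate plates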;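 note: plate controls were acetylcholine ECmax control wells for no effect and buffer only wells for full effect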
TRPC4/MOR mod: TRPC4 modulation by TRPC6 hit compounds, confirmation, selectivity assay for TRPC6 modulator project, cell-based, HEK293 TRPC4/mu-opioid, membrane potential dye, mouse. shares compounds with TRPC6 inh. membrane potential fluorescence. percent change from control (negative = decrease, positive = increase), % at 10 µM. 2,400 compounds, 69% hits. AID 488927, 2010;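 active = membrane potential signal moved up or down beyond 5 SD of buffer control wells, in both duplicate plates, actives on both sides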;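 note: plate controls were assay buffer wells for no effect and DAMGO maximal-effect wells for full effect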
TRPC4 ctr inh 2: mouse TRPC4 off-target activity of TRPC6 modulators, second screen. shares compounds with TRPC6 inh. 2,400 compounds, 55% hits. HEK293 TRPC4/mu-opioid, membrane potential dye fluorescence; stimulated with maximal-effect DAMGO. inhibition, % at 10 µM;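 active = drop in membrane potential signal beyond 5 SD of the control wells in both duplicate plates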;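 note: TRPC4 counter screen for TRPC6 hits run under conditions tuned for TRPC6 not TRPC4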
TRPC6 block conf: mouse TRPC6 channel inhibitors, confirmation, HEK293 cells, membrane potential dye, duplicate; shares compounds with TRPC6 inh; ACh-evoked depolarization; inhibition, % at 10 µM; 3,300 compounds, 43% hits;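 active = fluorescence ratio falls more than 5 SD below the full-stimulation control mean, in both duplicate runs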;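 note: integrated fluorescence ratio of peak minus minimum over baseline after agonist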
TRPC6 act conf: mouse TRPC6 channel activators, confirmation, HEK293 cells, membrane potential dye, duplicate; 2,800 compounds, 11% hits; activation, % at 10 µM; shares compounds with TRPC6 inh; HEK293-TRPC6 membrane potential dye fluorescence, FDSS;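 active = ratio signal rise beyond 5 SD above unstimulated control wells' mean, seen in both duplicate runs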;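 note: plate controls were buffer EC0 wells for no effect and acetylcholine ECmax response for full effect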
An asterisk follows results filed as active.

For O=C(CNC(=O)c1ccccc1)NCCc1ccc(O)c(O)c1 the results were TRPC4 agonist inactive, TRPC6 act inactive, TRPC6 inh inactive, TRPC4 potent inactive and TRPC4 inh inactive.
For O=C(CCc1nnc(-c2ccccc2)o1)NCc1cc(F)ccc1F the results were TRPC4 agonist inactive, TRPC6 act inactive, TRPC6 inh inactive, TRPC4 potent inactive and TRPC4 inh inactive.
For Cc1ccc(-c2nnc3ccc(SCC(=O)Nc4cc(C)on4)nn23)cc1 the results were TRPC4 agonist inactive, TRPC6 act inactive, TRPC6 inh inactive, TRPC4 potent inactive and TRPC4 inh inactive.
N=C1c2ccccc2CN1c1ccc(N2CCOCC2)c(S(=O)(=O)Nc2ccc(Cl)cc2)c1 was read as TRPC4 agonist inactive, TRPC6 act inactive, TRPC6 inh -7.44*, TRPC4 potent inactive, TRPC4 inh inactive, TRPC4 sel inh 2 35.5%*, TRPC4 spec -12.6%*, HEK293 MPD ctr 2-1 inactive, HEK293 MPD ctr-1 inactive, TRPC6 block conf inactive and TRPC6 act conf inactive.
For CCCCOC(=O)c1ccc(NC(=S)NC(=O)c2ccco2)cc1 the results were TRPC4 agonist inactive, TRPC6 act inactive, TRPC6 inh inactive, TRPC4 potent inactive and TRPC4 inh inactive.
Screening COc1ccc(S(=O)(=O)Nc2noc3ccccc23)cc1 returned TRPC4 agonist inactive, TRPC6 act inactive, TRPC6 inh -6.69*, TRPC4 potent inactive, TRPC4 inh inactive, TRPC4 sel inh 2 inactive, TRPC4 spec inactive, HEK293 MPD ctr 2-1 inactive, HEK293 MPD ctr-1 inactive, TRPC6 block conf inactive and TRPC6 act conf inactive.
For Cc1ccc(N=Nc2c(N)[nH]n3c(=O)cc(-c4ccccc4)nc23)cc1 the results were TRPC4 agonist inactive, TRPC6 act inactive, TRPC6 inh -8.56*, TRPC4 potent inactive, TRPC4 inh inactive, TRPC4 sel inh 2 52.5%*, TRPC4 spec -17.3%*, HEK293 MPD ctr 2-1 inactive, HEK293 MPD ctr-1 -220.0%*, TRPC6 block conf 79.3%* and TRPC6 act conf inactive.
`COc1ccc(Nc2nnc(-c3ccc(C(=O)NCCO)cc3)c3ccccc23)cc1` gave TRPC4 agonist inactive, TRPC6 act inactive, TRPC6 inh inactive, TRPC4 potent inactive and TRPC4 inh inactive.
Screening COc1ccc(N=c2cc(-c3ccc(O)cc3)oc3ccccc23)cc1 returned TRPC4 agonist inactive, TRPC6 act inactive, TRPC6 inh -6.07*, TRPC4 potent inactive, TRPC4 inh inactive, HEK293 MPD ctr-2 -93.5%*, HEK293 MPD ctr 2-2 inactive, TRPC4/MOR mod -28.0%*, TRPC4 ctr inh 2 64.0%*, TRPC6 block conf 41.0%* and TRPC6 act conf inactive.
Screening Cc1cccnc1NC(=O)c1c(O)c2ccccc2n(C)c1=O returned TRPC4 agonist inactive, TRPC6 act inactive, TRPC6 inh -6.92*, TRPC4 potent inactive, TRPC4 inh inactive, TRPC4 sel inh 2 inactive, TRPC4 spec -13.0%*, HEK293 MPD ctr 2-1 inactive, HEK293 MPD ctr-1 -144.5%*, TRPC6 block conf inactive and TRPC6 act conf inactive.
Cc1ccc(S(=O)(=O)n2cnc(C)c2)cc1 was read as TRPC4 agonist inactive, TRPC6 act inactive, TRPC6 inh -8.24*, TRPC4 potent inactive, TRPC4 inh inactive, TRPC4 sel inh 2 inactive, TRPC4 spec inactive, HEK293 MPD ctr 2-1 inactive, HEK293 MPD ctr-1 inactive, TRPC6 block conf inactive and TRPC6 act conf inactive.
For O=C(NCc1ccco1)c1ccc2ccccc2n1 the results were TRPC4 agonist inactive, TRPC6 act inactive, TRPC6 inh -5.08*, TRPC4 potent inactive, TRPC4 inh inactive, HEK293 MPD ctr-2 inactive, HEK293 MPD ctr 2-2 inactive, TRPC4/MOR mod inactive, TRPC4 ctr inh 2 inactive and TRPC6 block conf 44.5%*.
